Results gathered from unrelated publications.
Lines come from different studies, so protocols differ.
Organism: Escherichia coli
Observed: microbial growth

SMILES	technique	strain	time	MIC
O=C(O)c1cn(C2CC2)c2cc(N3CCNCC3)c(F)cc2c1=O	–	MTCC739	24 h	32 µg/mL
Cc1ccccc1NC(=O)C=Cc1ccc(O)c(O)c1	broth dilution	ATCC25922	–	4 µg/mL
CO/N=C(\C(=O)N[C@@H]1C(=O)N2C(C(=O)[O-])=C(C[N+]3(C)CCCC3)CS[C@H]12)c1csc(N)n1	broth dilution	–	–	≤ 0.06 µg/mL
Cc1[nH]c(C(=O)Nc2ccc(C(=O)NCC(=O)O)cc2N2CCN(C(=O)OC(C)(C)C)CC2)c(Cl)c1Cl	broth dilution	ATCC25922	–	> 32 µg/mL
C[C@@H](O)[C@H]1C(=O)N2C(C(=O)O)=C(S[C@@H]3CN[C@H](C(=O)N(C)C)C3)[C@H](C)[C@H]12	broth dilution	–	–	≤ 0.06 µg/mL
Cl.N[C@@H]1CCN(c2cc(C(=O)NCC(=O)O)ccc2NC(=O)c2cc(Br)c(Br)[nH]2)C1	broth dilution	ATCC25922	–	> 32 µg/mL
Cc1nn(-c2ccccc2)c2c1C(c1ccc(N(C)C)cc1)N(C(=O)c1ccncc1)N2 (stereo not drawn)	–	MTCC739	24 h	> 100 µg/mL
CC(O)CSc1nnc(-c2cc3c(ccc4ccccc43)o2)n1-c1ccccc1 (stereo not drawn)	–	–	–	16000 µg/mL
COc1ccc(C2c3c(C)nn(-c4ccccc4)c3NN2C(=O)c2ccncc2)cc1 (stereo not drawn)	–	MTCC739	24 h	32 µg/mL
CC(O)CSc1nnc(Cn2cnc3c2c(=O)n(C)c(=O)n3C)n1-c1ccccc1 (stereo not drawn)	–	–	–	15000 µg/mL
Cl.O=C(O)CNC(=O)c1ccc(NC(=O)c2cc(Br)c(Br)[nH]2)c(N2CCNCC2)c1	broth dilution	ATCC25922	–	> 32 µg/mL
CC1(C)S[C@@H]2[C@H](NC(=O)[C@H](N)c3ccc(O)cc3)C(=O)N2[C@H]1C(=O)O	broth dilution	–	–	≤ 0.06 µg/mL
Cc1nn(-c2ccccc2)c2c1C(c1ccc([N+](=O)[O-])cc1)N(C(=O)c1ccncc1)N2 (stereo not drawn)	–	MTCC739	24 h	32 µg/mL
Nc1ccccc1OC(=O)C=Cc1ccc(O)c(O)c1	broth dilution	ATCC25922	–	8 µg/mL
Cc1nn(-c2ccccc2)c2c1C(c1c[nH]c3ccccc13)N(C(=O)c1ccncc1)N2 (stereo not drawn)	–	MTCC739	24 h	> 100 µg/mL
CC(C)(O/N=C(\C(=O)N[C@@H]1C(=O)N2C(C(=O)[O-])=C(C[n+]3ccccc3)CS[C@H]12)c1csc(N)n1)C(=O)O	broth dilution	ATCC25922	20 h	< 0.5 µg/mL
Cc1[nH]c(C(=O)Nc2ccc(C(=O)NCC(=O)O)cc2N2CC[C@@H](N)C2)c(Cl)c1Cl.Cl	broth dilution	ATCC25922	–	> 32 µg/mL
C[C@@H](O)[C@H]1C(=O)N2C(C(=O)O)=C(SCCNC=N)C[C@H]12	broth dilution	–	–	≤ 0.06 µg/mL
CC(O)CSc1nnc(-c2cc3ccccc3o2)n1-c1ccccc1 (stereo not drawn)	–	–	–	10000 µg/mL
CN(C)c1cc(NC(=O)CNC(C)(C)C)c(O)c2c1C[C@H]1C[C@H]3[C@H](N(C)C)C(O)=C(C(N)=O)C(=O)[C@@]3(O)C(O)=C1C2=O	broth dilution	–	–	≤ 0.06 µg/mL
C[C@H]1COc2c(N3CCN(C)CC3)c(F)cc3c(=O)c(C(=O)O)cn1c23	–	BW25113	–	0.16 µg/mL
O=C(N[C@H](CO)[C@H](O)c1ccc([N+](=O)[O-])cc1)C(Cl)Cl	–	–	24 h	2.5 to 5 µM
CC(C)(C)OC(=O)N[C@@H]1CCN(c2cc(C(=O)NCC(=O)O)ccc2NC(=O)c2cc(Br)c(Br)[nH]2)C1	broth dilution	ATCC25922	–	> 32 µg/mL
COc1cc(Cc2cnc(N)nc2N)cc(OC)c1OC	broth dilution	ATCC25922	–	8 µg/mL
Cc1[nH]c(C(=O)Nc2ccc(C(=O)NCC(=O)O)cc2N2CC[C@@H](NC(=O)OC(C)(C)C)C2)c(Cl)c1Cl	broth dilution	ATCC25922	–	> 32 µg/mL
CC1(C)S[C@@H]2[C@H](NC(=O)[C@H](N)c3ccccc3)C(=O)N2[C@H]1C(=O)O	broth dilution	ATCC25922	–	4 µg/mL
Cc1[nH]c(C(=O)Nc2ccc(-c3n[nH]c(=O)o3)cc2N2CC[C@H](N)C2)c(Cl)c1Cl.Cl	broth dilution	ATCC25922	–	8 µg/mL
CC1CCC(C(C)C)C(OC(=O)C=Cc2ccc(O)c(O)c2)C1 (stereo not drawn)	broth dilution	ATCC25922	–	2 µg/mL
CO/N=C(\C(=O)N[C@@H]1C(=O)N2C(C(=O)O)=C(CSc3nc(=O)c(O)nn3C)CS[C@H]12)c1csc(N)n1	broth dilution	–	–	≤ 0.5 µg/mL
CC(C)(C)OC(=O)N1CCN(c2cc(C(=O)NCC(=O)O)ccc2NC(=O)c2cc(Br)c(Br)[nH]2)CC1	broth dilution	ATCC25922	–	> 32 µg/mL
